Assay results of several laboratories.
Target: Serine/threonine-protein kinase 36 (STK36, Homo sapiens, UniProt Q9NRP7)
One construct used (Q9NRP7 1-1315): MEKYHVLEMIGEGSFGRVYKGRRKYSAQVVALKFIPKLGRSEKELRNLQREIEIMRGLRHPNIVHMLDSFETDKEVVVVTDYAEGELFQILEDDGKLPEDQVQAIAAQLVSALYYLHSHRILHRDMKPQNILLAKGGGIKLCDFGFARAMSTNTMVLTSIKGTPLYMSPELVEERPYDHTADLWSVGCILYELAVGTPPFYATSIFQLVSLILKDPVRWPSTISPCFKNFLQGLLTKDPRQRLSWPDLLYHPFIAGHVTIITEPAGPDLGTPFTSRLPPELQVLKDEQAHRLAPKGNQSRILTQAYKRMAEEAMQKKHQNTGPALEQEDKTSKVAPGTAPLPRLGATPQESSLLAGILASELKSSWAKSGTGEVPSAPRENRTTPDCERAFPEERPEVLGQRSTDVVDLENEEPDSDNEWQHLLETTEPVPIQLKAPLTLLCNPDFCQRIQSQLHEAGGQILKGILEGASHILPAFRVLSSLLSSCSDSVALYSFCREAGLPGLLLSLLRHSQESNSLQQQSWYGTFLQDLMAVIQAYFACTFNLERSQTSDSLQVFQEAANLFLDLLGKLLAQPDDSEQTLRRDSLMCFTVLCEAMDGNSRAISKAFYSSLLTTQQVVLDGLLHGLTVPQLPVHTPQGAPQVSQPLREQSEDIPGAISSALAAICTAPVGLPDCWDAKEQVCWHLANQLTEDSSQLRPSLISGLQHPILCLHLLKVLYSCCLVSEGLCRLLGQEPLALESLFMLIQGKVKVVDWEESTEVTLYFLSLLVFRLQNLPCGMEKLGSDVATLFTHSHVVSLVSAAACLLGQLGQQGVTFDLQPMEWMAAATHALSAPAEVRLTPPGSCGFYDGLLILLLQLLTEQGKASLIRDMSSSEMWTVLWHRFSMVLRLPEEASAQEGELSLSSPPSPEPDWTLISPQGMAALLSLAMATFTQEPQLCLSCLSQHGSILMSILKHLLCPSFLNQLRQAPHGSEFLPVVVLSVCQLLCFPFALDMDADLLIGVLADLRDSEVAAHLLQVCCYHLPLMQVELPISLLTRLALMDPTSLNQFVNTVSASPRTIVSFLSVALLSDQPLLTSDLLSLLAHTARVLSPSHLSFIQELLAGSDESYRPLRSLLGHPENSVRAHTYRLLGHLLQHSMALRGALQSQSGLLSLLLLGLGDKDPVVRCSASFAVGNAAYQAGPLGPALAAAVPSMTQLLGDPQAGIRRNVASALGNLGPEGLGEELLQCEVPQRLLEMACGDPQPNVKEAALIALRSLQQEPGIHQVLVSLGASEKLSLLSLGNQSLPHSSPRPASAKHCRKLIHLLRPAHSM

CCN1CCN(Cc2ccc(C(=O)Nc3ccc(C)c(Oc4ccc5c(c4)CC(=O)N5)c3)cc2C(F)(F)F)CC1 — remaining binding (binding; competition with immobilised ligand; 1 µM): 81%
CO[C@H]1CC[C@H](CNc2ccc(S(=O)(=O)NC(=O)c3ccc(N4CCN(CC5=C(c6ccc(Cl)cc6)CC(C)(C)CC5)CC4)cc3Oc3cnc4[nH]ccc4c3)cc2[N+](=O)[O-])CC1 — remaining binding (cell-free assay; competition with immobilised ligand; 1 µM): 71%
c1cnn2ncc(-c3ccnc(N4CCC45COC5)n3)c2c1 — remaining binding (binding; 1 µM): 76%
C=CC(=O)N1CCC(C(=O)NCC(=O)N2CCN(c3nc(-c4cnc(N)nc4C(F)F)nc(N4CCOCC4)n3)CC2)CC1 — remaining binding (binding; competition with immobilised ligand; 1 µM): 95%
CN1CCN(c2cnc3c(C4CCN(C(=O)c5ccc(OC(F)(F)F)cc5N)CC4)ncnc3c2)CC1 — remaining binding (cell-free assay; competition with immobilised ligand; 1 µM): 75%
COc1ncc2cc3ccccc3nc2c1C#N — remaining binding (cell-free assay; competition with immobilised ligand; 5 µM): 88%
C[C@H]1CCN(c2nccc(-c3cnn4ncccc34)n2)C1 — remaining binding (binding; 1 µM): 100%
Cc1nc(N2CC[C@@H](O)C2)ncc1-c1cc(C(F)(F)F)cc2[nH]ncc12 — remaining binding (binding; competition with immobilised ligand; 1 µM): 100%
c1cncc(-c2cccc(Nc3nccc(NC4CCCCC4)n3)c2)c1 — remaining binding (binding; competition with immobilised ligand; 10 µM): 49%
CCC(=O)N[C@@H]1CC[C@H](C(=O)N(C)c2ccc(-c3nc4ccccc4o3)cc2)C1 — remaining binding (cell-free assay; competition with immobilised ligand; 1 µM): 82%
FC(F)(F)Oc1cccc(-c2cnc3ccc(-c4ccncc4)nn23)c1 — remaining binding (binding; competition with immobilised ligand; 5 µM): 95%
COc1ccc2c(c1)O[C@H](c1ccc(OC)c(OC)c1)C[C@@H]2NC(=O)C1(c2ccc3c(c2)OC(F)(F)O3)CC1 — remaining binding (cell-free assay; competition with immobilised ligand; 1 µM): 94%
CN(c1nccc(-c2cnn3ncccc23)n1)C1CC1 — remaining binding (binding; 1 µM): 100%
O=C(NCCCN1CCOCC1)c1ccc(Nc2ncc(Cl)c(-c3ccc(Cl)s3)n2)cc1 — remaining binding (binding; competition with immobilised ligand; 1 µM): 6.2%
COc1cnc(Nc2cccc(S(N)(=O)=O)c2)nc1N1CCN(c2ccccc2)CC1 — remaining binding (binding; competition with immobilised ligand; 1 µM): 88%
Cc1cnc(Nc2ccc(C(=O)N3CCC(N4CCCC4)CC3)cc2)nc1-c1cc2ccccc2s1 — remaining binding (binding; competition with immobilised ligand; 1 µM): 3.6%
F[C@@H]1CCN(c2nccc(-c3cnn4ncccc34)n2)C1 — remaining binding (binding; 1 µM): 90%
CNCc1ccccc1-c1csc([C@H](C)Nc2nc(C)nc3cc(OC)c(OC)cc23)c1 — remaining binding (cell-free assay; competition with immobilised ligand; 1 µM): 100%
COc1ccnn2ncc(-c3ccnc(N(C)C)n3)c12 — remaining binding (binding; 1 µM): 81%
O=C(Nc1c[nH]nc1C(=O)NC1CCNCC1)c1cc(F)cc(F)c1 — remaining binding (binding; competition with immobilised ligand; 1 µM): 100%
N[C@@H]1CCN(c2nccc(-c3cnn4ncccc34)n2)C1 — remaining binding (binding; 1 µM): 77%
O=C(c1ccc(Nc2ncc(Cl)c(-c3cc4ccccc4s3)n2)cc1)N1CCC(N2CCCC2)CC1 — remaining binding (binding; competition with immobilised ligand; 1 µM): 3.4%
